What was measured:
[1] = molecular target: T1, Nuclear receptor ROR-gamma (Homo sapiens, UniProt P51449); test: Inhibition of human GAL4-fused RORgamma LBD transcriptional activity expressed in CHOK1 cells after 2 days by luciferase reporter gene assay; type: cell-based
T1 sequence (P51449 whole entry): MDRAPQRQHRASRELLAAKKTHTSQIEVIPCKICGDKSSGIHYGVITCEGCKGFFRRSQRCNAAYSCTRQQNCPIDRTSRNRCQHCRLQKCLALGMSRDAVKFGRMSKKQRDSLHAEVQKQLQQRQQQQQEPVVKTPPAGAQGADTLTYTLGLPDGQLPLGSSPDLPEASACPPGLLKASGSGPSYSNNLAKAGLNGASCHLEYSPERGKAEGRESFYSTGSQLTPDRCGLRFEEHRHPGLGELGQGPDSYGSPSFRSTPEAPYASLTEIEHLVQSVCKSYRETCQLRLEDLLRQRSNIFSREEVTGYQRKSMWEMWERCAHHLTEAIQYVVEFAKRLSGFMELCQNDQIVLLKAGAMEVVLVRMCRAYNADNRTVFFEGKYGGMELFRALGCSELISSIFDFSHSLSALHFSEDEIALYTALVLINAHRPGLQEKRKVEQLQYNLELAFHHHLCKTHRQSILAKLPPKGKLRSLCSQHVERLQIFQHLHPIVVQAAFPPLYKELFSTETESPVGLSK

[2] = Stability in human liver microsomes assessed as compound remaining after 60 mins; type: ADME, Microsome; conditions: read-out: Stability
Summary of the method: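 Human liver microsomes incubated with compound for 60 minutes; value reported as % of compound remaining.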

[3] = Lipophilicity, log D of the compound; type: physicochemical; conditions: octanol/water
[4] = Apparent permeability in human Caco2 cells; type: ADME, cell-based; conditions: Caco-2

Structure (SMILES)	EC50 [1] [nM]	remaining at 1 h [2] [%]	logD [3]	Papp [4] [×10⁻⁶ cm/s]
CNC(=O)CCC(CC(=O)Nc1ccc(C)cc1C)c1nnc(CCCC(C)C)n1C1CC1 (racemic)	6400	65	3.5	1.5
CCN(c1ccc(C(O)(C(F)(F)F)C(F)(F)F)cc1)S(=O)(=O)c1ccc([N+](=O)[O-])cc1	190			
Cc1ccc(NC(=O)CC(CCO)c2nnc(CCCC(C)C)n2C2CC2)c(C)c1 (racemic)	440	21	3.5	11
Cc1ccc(NC(=O)CC(CCN(C)C)c2nnc(CCCC(C)C)n2C2CC2)c(C)c1 (racemic)	19000	85	3.3	0.8
CC(C)(C)C(F)(F)c1cc(-c2onc([C@@H](CCC(=O)O)CC(=O)Nc3ccc(Cl)cc3F)c2C2CC2)no1	7	107	4.2	
CC(=O)NCCC(CC(=O)Nc1ccc(C)cc1C)c1nnc(CCCC(C)C)n1C1CC1 (racemic)	11000	39	3.5	1.3
CC(=O)N1C[C@H](C(=O)Nc2ccc(C)cc2C)[C@@H](c2nnc([C@H]3C[C@@H](CC(C)C)C3)n2C2CC2)C1		61	4.3	20
Cc1ccc(NC(=O)CCc2nnc(CCCC(C)C)n2C2CC2)c(C)c1		27	3.9	36
Cc1ccc(NC(=O)CC(CCC(=O)O)c2nnc(CCCC(C)C)n2C2CC2)c(C)c1 (racemic)	> 20000	91	2.9	0.2
Cc1ccc(NC(=O)CC(CCC(=O)N(C)C)c2nnc(CCCC(C)C)n2C2CC2)c(C)c1 (racemic)	2700	45	3.8	7
Cc1ccc(NC(=O)CC(CCC(N)=O)c2nnc(CCCC(C)C)n2C2CC2)c(C)c1 (racemic)	16000	44	3.4	0.8
Cc1ccc(NC(=O)CC(CCN)c2nnc(CCCC(C)C)n2C2CC2)c(C)c1 (racemic)	> 20000	88	3.1	0.2

Now from value to compound:

EC50 [1] [nM]	remaining at 1 h [2] [%]	logD [3]	Papp [4] [×10⁻⁶ cm/s]	Structure (SMILES)
12	54	3.8	28	Cc1ccc(NC(=O)C[C@H](CCC(=O)[O-])c2noc(-c3cc(CC(C)C)no3)c2C2CC2)c(Cl)c1.[Na+]
8	78	4.4		Cc1ccc(NC(=O)C[C@H](CCC(=O)O)c2noc(-c3cc(C(F)(F)CC(C)C)on3)c2C2CC2)c(Cl)c1
7	74	4		Cc1ccc(NC(=O)C[C@H](CCC(=O)O)c2noc(-c3cc(C(F)(F)C(C)C)on3)c2C2CC2)c(Cl)c1
6	90	4		CC(C)(C)C(F)(F)c1cc(-c2onc([C@@H](CCC(=O)O)CC(=O)Nc3ccc(F)cc3Cl)c2C2CC2)no1
62	90	3.6	25	Cc1ccc(NC(=O)C[C@H](CCC(=O)[O-])c2noc(-c3noc(CC(C)C)n3)c2C2CC2)c(Cl)c1.[Na+]
56	78	3.4	10	Cc1ccc(NC(=O)C[C@H](CCC(=O)[O-])c2noc(-c3nnc(CC(C)C)s3)c2C2CC2)c(Cl)c1.[Na+]
3800	82	3.8	34	Cc1ccc(NC(=O)C[C@H](CCC(=O)[O-])c2noc(-c3csc(CC(C)C)n3)c2C2CC2)c(Cl)c1.[Na+]
7	84	4.2		Cc1ccc(NC(=O)C[C@H](CCC(=O)O)c2noc(-c3cc(CC(C)(C)C)on3)c2C2CC2)c(Cl)c1
6	77	4.3		Cc1ccc(NC(=O)C[C@H](CCC(=O)O)c2noc(-c3cc(C(F)(F)C(C)(C)C)on3)c2C2CC2)c(Cl)c1
14	74	3.9	36	Cc1ccc(NC(=O)C[C@H](CCC(=O)[O-])c2noc(-c3cc(CC(C)C)on3)c2C2CC2)c(Cl)c1.[Na+]
44	80	4.8	16	Cc1ccc(NC(=O)C[C@H](CCC(=O)O)c2noc(-c3ccc(CC(C)C)cc3)c2C2CC2)c(Cl)c1
17	54	3.8	34	Cc1ccc(NC(=O)C[C@H](CCC(=O)[O-])c2noc(-c3cnc(CC(C)C)s3)c2C2CC2)c(Cl)c1.[Na+]
660	75	3.7	32	Cc1ccc(NC(=O)C[C@H](CCC(=O)[O-])c2noc(-c3ncc(CC(C)C)o3)c2C2CC2)c(Cl)c1.[Na+]
120	82	4	28	Cc1ccc(NC(=O)C[C@H](CCC(=O)[O-])c2noc(-c3ncc(CC(C)C)s3)c2C2CC2)c(Cl)c1.[Na+]
8	79	4.3		Cc1ccc(NC(=O)C[C@H](CCC(=O)O)c2noc(-c3cc(CCC(C)C)on3)c2C2CC2)c(Cl)c1

Reference: ChEMBL document CHEMBL4480411, “Discovery of Second Generation RORγ Inhibitors Composed of an Azole Scaffold” (J Med Chem, 2019)
